# INS promoter act: TRM-6 insulin promoter activation; TRM-6 cells (human fetal islet line), insulin promoter eGFP reporter, imaging; plate-scaled: unstimulated 0, stimulated control 100; activation, % at 2 µM; 130,000 tested, 0.81% active;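 active = activation at 2 µM above a set limit, confirmed on inspection of the cell images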;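 note: share of cells whose green reporter signal exceeds an intensity cutoff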
#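 System – TRM-6 insulin promoter–eGFP reporter cells · Probe or stimulus – 0.75 µM tamoxifen as reporter inducer · Dosing – single-point 2 µM compound dose · Incubation – tamoxifen pre-incubation 15 h overnight, then compound exposure 48 h at 37 °C · Measured by – fixed-cell fluorescence microscopy, eGFP plus Hoechst · Evaluation – percent GFP-positive cells normalized to per-plate controls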
# * marks the source's active call; other numbers are inactive results. Many of the other results were omitted from the sample, so hits are more common in it than they were.
SMILES,INS promoter act
O=C(OCCN1C(=O)c2cccc3c(N4CCOCC4)ccc(c23)C1=O)c1cc(Cl)cc(Cl)c1,204*
Cc1nn(C)c(C)c1/C=N/N=C1\CCC2C3CCc4cc(O)ccc4C3CCC12C (centres undefined),91*
CCCN1C(=O)/C(=C/c2ccc(N3CCCC3)c(C)c2)NC1=S,92*
O=C(NN1C(=O)c2cc(Br)ccc2NC1c1cc(Br)cc(Br)c1O)c1ccncc1 (centres undefined),0
Cc1ccc(C)c(NC(=O)c2ccc[n+](Cc3ccc([N+](=O)[O-])cc3)c2)c1,233*
CC(C)Sc1nc2ccccc2[nH]1,-78
Cc1ccc(-c2nnn(CC(=O)N(c3ccccc3)C(C(=O)NC(C)(C)C)c3cccs3)n2)o1 (centres undefined),100
COC(=O)c1cn(NC(=O)c2cccc(F)c2)c(=O)c2ccccc12,-6
O=C(NCc1ccccc1Cl)C(=O)NCC(c1ccco1)N1CCOCC1 (centres undefined),-78
O=C(c1ccncc1)N(c1ccc2oc3c(c2c1)CCCC3)S(=O)(=O)c1ccc(F)cc1,-7
CCCN(Cc1cc2cc(C)ccc2[nH]c1=O)S(C)(=O)=O,-92
CCOC(=O)C1CCN(C(=O)C2CCCCC2)CC1,562*
O=C(Nc1ccc(OC(F)(F)C(F)F)c(NC(=O)c2cccc(F)c2)c1)c1cccc(F)c1,9
O=C(Nc1cc2c(cc1Cl)OCCCO2)c1ccccc1,-4
Cc1ccccc1NC(=O)COC(=O)Cc1ccsc1,-10
COc1cc(OC)cc(-c2nnc(SCC(=O)N3CCOCC3)o2)c1,-6
O=c1c2ccccc2nc2n1C(CSCc1ccc(Cl)cc1Cl)CS2 (centres undefined),0
CCOC(=O)C(/C=C(\C#N)C(=O)OCC)=C(/N)N1CCN(c2ccccc2)CC1,-7
CCN1CCc2c(sc(NC(=O)Nc3ccc(Cl)c(Cl)c3)c2C(N)=O)C1,208*
Cn1c(CN2CCCC2)nc2cc(NC(=O)COc3ccc([N+](=O)[O-])cc3)ccc21,167
COc1ccc2c(C(=O)CN3CCN(c4ccccc4)CC3)c[nH]c2c1,94*
COCCn1cnnc1SCC(=O)Nc1ccc(Br)cc1F,0
N#C/C(=C\C1=C(N2CCOCC2)C(=C/c2cccc([N+](=O)[O-])c2)/CC1)C(=O)Nc1ccccc1F,614*
Cc1cc(C)n(-c2nc(Nc3ccccc3)nc(-n3nc(C)cc3C)n2)n1,-6
Cc1noc(C)c1CSc1ccccc1C(=O)Nc1nccs1,-9
SMILES,INS promoter act
O=C(NC(=S)NCc1ccccc1)c1cccnc1,-7
COc1ccccc1N1CCN(C(=O)C2CCN(S(=O)(=O)c3ccc(C)cc3)CC2)CC1,-6
Cc1cc(NC(=O)c2ccccc2NS(=O)(=O)c2c(C)c(C)cc(C)c2C)no1,4
COc1ccc(N2CCN(C(=O)C34CCC(C)(C(=O)C3)C4(C)C)CC2)cc1 (centres undefined),-6
CC1Cc2cc(/C(O)=C3/C(=O)C(=O)N(CCN4CCOCC4)C3c3cccc(O)c3)ccc2O1 (centres undefined),467*
CN1OC(COC(=O)c2ccc(Cl)cc2Cl)CC1c1ccccc1 (centres undefined),3
CCC(=O)N(Cc1ccco1)c1nc(-c2ccccc2)cs1,136*
O=C(Nc1nc2ccccc2[nH]1)c1cc2ccccc2o1,0
CC1=C(C(=O)Nc2cccnc2)C(c2cccnc2)n2ncnc2N1 (centres undefined),-7
CCOC(=O)/C(C#N)=C1/C=CN(C)C=N1,0
O=C(COc1ccc(Cl)cc1)Nc1ccccc1C(=O)NCc1ccco1,438*
O=C(c1cc(COc2ccc(F)cc2F)on1)N1CCSCC1,0
CCCSc1nc(O)c(C(c2ccc(OC)c(O)c2)c2c(O)nc(SCCC)n(C)c2=O)c(=O)n1C,10
O/N=C/c1ccccc1Oc1ccccc1,3
COc1cc(C(C)=O)ccc1COc1ccc(C(=O)OC(C)C(=O)NC(N)=O)cc1OC (centres undefined),-9
Cc1c(NC(=O)CCCCCN2C(=O)c3ccccc3C2=O)c(=O)n(-c2ccccc2)n1C,-7
Cn1cc(Br)c(C(=O)Nc2nccs2)n1,8
COc1ccc(OC)c(S(=O)(=O)Nc2ccc(O)c3ccccc23)c1,450*
COc1ccc2oc(C(F)(F)C(F)F)cc(=O)c2c1,5
Cc1ccc(C2CC(=O)NC(SCC(=O)Nc3nccs3)=C2C#N)cc1 (centres undefined),0
COc1ccc(NC(=O)COC(=O)CCCN2C(=O)c3ccccc3C2=O)cc1Cl,8
CCn1c(Cc2ccccc2)nnc1SCC(=O)Nc1ccc(N2CCOCC2)c(Cl)c1,377
O=C1c2ccccc2C(=O)N1OCCOCCOCCBr,3
CCc1nc2ccccc2c(NC(=O)CN2CC(C)CC(C)C2)c1C (centres undefined),107
CCOc1ccc(CC(=O)C2=C(N3CCOCC3)CC(C)(C)CC2=O)cc1OCC,6
SMILES,INS promoter act
CCOc1cc(CN2CCN(C(=O)c3ccco3)CC2)ccc1OC,9
CCCCN1C(=O)/C(=C/C=C2\SCCN2C)SC1=S,408*
COc1cnn(-c2ccc(C)cc2)c(=O)c1Cl,146
COc1ccc(CNn2c(-c3ccccc3F)nc3ccccc3c2=O)cc1OC,7
C[C@@H]1NC(=O)[C@H](CCCN=C(N)N)NC(=O)c2cc([N+](=O)[O-])cc(I)c2OCC[C@@H](C(=O)NC(CC(=O)O)C(N)=O)NC1=O (some centres undefined),-9
COc1ccc(-c2nsc(SCC(=O)Nc3cc(C)on3)n2)cc1,2
COc1ccc(OC)c(Nc2nc(-c3cccs3)cs2)c1,64
CCN(CC)C(=O)NCc1c(C)cc(C)cc1C,0
COc1ccc(NC2=C(C(C)=O)C(c3ccc(OC)cc3)C(C(C)=O)C(C)(O)C2)cc1 (centres undefined),317*
Cc1csc(NC(=O)c2ccccc2C(=O)O)n1,7
OCCCc1n[nH]c(=S)n1-c1ccccc1,-7
Cc1c2ccccc2nc2c(F)c(NCCO)c(F)c(F)c12,112
O=C(CCCc1nc2ccccc2s1)NCc1ccccc1F,-7
Cc1ccc(Cn2nnc(C(=O)Nc3cc(C)ccc3C)c2N)cc1,6
O=C(O)c1cc(S(=O)(=O)Nc2ccc3c(c2)OCCO3)c(Cl)cc1Cl,150*
Cc1ccc(OCC(O)CN2C(=O)NC(C)(C)C2=O)c(C)c1 (centres undefined),0
CCOC(=O)NC1(C(F)(F)F)C(=O)N(Cc2ccccc2)C2=C1C(=O)CC(C)(C)C2 (centres undefined),-3
CC(NC(=O)Cc1c(F)cccc1Cl)C1CCCO1 (centres undefined),-3
Cc1c(C#N)c2ccccc2n1CC(=O)NCC1CCCO1 (centres undefined),7
O=C(NCc1ccc(F)cc1)C(C(=O)NCc1ccc(F)cc1)c1ncc(C(F)(F)F)cc1Cl,0
CCOC(=O)c1ccccc1NC(=O)COc1cc(=O)n(CC)c2ccccc12,307
CCOC(=O)COn1c(SCC(=O)OCC)nc2ccccc2c1=O,4
FC(F)(F)c1ccc2c(c1)[nH]c(=S)n2C1CC1,0
COc1ccc(-c2nc(NC(=O)c3[nH]c(C)c(C(C)=O)c3C)sc2C)cc1,-8
O=C(O)CS(=O)(=O)CC(=O)NCc1cccc(C(F)(F)F)c1,-6
Cc1cc(C)cc(Oc2ccccc2/C=N\O)c1,223*
CCOc1ccc2ccccc2c1/C=N/NC(=O)CC1(C)OCCCO1,0
COc1ccc(C2CC(c3ccc(Br)cc3)=NN2C(=O)c2cccnc2)cc1 (centres undefined),0
N#Cc1c(Sc2ncc(C(F)(F)F)cc2Cl)nsc1C/C=N\OCc1c(F)cccc1Cl,543*

# Compound activity: PubChem, Columbia University Molecular Screening Center
